Results: ChEMBL document CHEMBL2321674, “Design, synthesis and biological evaluation of sulfur-containing 1,1-bisphosphonic acids as antiparasitic agents” (Eur J Med Chem, 2013)

Legend:
Vero = experiment: Cytotoxicity against african green monkey Vero cells assessed as cell viability at 25 uM; type: cell-based; conditions: chlorocebus sabaeus
Toxoplasma gondii = experiment: Antiparasitic activity against Toxoplasma gondii tachyzoite expressing red fluorescence protein assessed as growth inhibition by fluorescence plate reader; type: functional; conditions: read-out: ED50 (the source's name)
Method in brief: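 T. gondii tachyzoites expressing red fluorescent protein, filtered (3 μm) and needle-passed, inoculated at 10^4/well onto confluent hTerT monolayers in DMEM-HG with 1% FBS, 2 mM glutamine, 1 mM pyruvate, serial drug dilutions; 37 °C, 5% CO2, fluorescence read daily from bottom (ex 510/em 540 nm).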

[1] = target: T1, Farnesyl diphosphate synthase (Toxoplasma gondii, UniProt Q197X6); experiment: Inhibition of Toxoplasma gondii farnesyl diphosphate synthase assessed as incorporation of [4-14C]IPP measured at 37 degC
T1 sequence (Q197X6 whole entry): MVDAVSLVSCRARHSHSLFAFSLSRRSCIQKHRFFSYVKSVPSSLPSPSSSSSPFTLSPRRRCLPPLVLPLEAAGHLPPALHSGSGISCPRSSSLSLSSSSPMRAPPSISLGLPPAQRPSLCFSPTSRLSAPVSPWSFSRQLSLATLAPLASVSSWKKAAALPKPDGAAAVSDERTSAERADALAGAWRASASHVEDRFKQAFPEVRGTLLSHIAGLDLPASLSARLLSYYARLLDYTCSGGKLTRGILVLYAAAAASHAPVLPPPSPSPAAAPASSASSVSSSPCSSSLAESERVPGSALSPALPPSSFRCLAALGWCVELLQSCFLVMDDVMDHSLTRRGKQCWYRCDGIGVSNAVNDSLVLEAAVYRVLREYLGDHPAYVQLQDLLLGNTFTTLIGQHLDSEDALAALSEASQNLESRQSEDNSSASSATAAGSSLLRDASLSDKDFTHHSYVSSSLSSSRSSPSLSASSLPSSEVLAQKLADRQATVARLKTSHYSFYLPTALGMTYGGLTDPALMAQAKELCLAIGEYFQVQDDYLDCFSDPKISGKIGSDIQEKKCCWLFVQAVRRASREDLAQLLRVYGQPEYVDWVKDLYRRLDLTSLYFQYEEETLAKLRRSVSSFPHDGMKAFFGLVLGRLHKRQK

Trypanosoma cruzi = experiment: Antiparasitic activity against Trypanosoma cruzi amastigotes infected in gamma-irradiated vero cells assessed as growth inhibition measured after 3 days by fluorescence assay; type: functional; conditions: light or radiation study, 72 h, read-out: ED50 (the source's name)
[2] = target: T2, Farnesyl diphosphate synthase (Trypanosoma cruzi, UniProt Q8WS26); experiment: Inhibition of Trypanosoma cruzi farnesyl diphosphate synthase assessed as incorporation of [4-14C]IPP measured at 37 degC
T2 sequence (Q8WS26 whole entry): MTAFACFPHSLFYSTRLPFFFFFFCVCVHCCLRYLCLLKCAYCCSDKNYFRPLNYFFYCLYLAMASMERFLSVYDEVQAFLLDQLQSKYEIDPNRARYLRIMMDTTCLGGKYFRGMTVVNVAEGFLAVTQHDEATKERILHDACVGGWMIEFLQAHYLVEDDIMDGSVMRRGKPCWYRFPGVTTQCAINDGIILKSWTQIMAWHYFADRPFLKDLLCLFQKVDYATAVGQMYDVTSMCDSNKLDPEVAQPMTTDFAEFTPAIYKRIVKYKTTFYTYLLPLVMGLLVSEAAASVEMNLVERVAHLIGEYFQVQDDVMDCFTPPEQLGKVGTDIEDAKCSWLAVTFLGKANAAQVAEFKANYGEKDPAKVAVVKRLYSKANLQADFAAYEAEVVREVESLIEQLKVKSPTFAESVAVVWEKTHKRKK

[3] = Cytotoxicity against hTerT cells assessed as growth inhibition measured at > 200 uM after 3 to 4 days by Alamar Blue assay; type: cell-based; conditions: human
Method in brief: (§1)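 Non-irradiated confluent hTERT cells in phenol-red-free high-glucose DMEM with 10% Cosmic Calf Serum, washed, serial drug dilutions in quadruplicate, 35 °C, 7% CO2 for 3–4 days. AlamarBlue at 10% of culture volume, 6 h at 35 °C, absorbance at 570 and 600 nm. Percent growth inhibition = 100 minus percent reduction difference versus untreated control; DMSO as toxicity control.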

[4] = Cytotoxicity against hTerT cells assessed as growth inhibition measured at > 1000 uM after 3 to 4 days by Alamar Blue assay; type: cell-based; conditions: human; method in brief: as §1
[5] = Cytotoxicity against hTerT cells assessed as growth inhibition measured at >= 500 uM after 3 to 4 days by Alamar Blue assay; type: cell-based; conditions: human; method in brief: as §1

| Structure (SMILES) | Activity (Vero) | EC50 (Toxoplasma gondii) | IC50 [1] | EC50 (Trypanosoma cruzi) | IC50 [2] | Activity [3] | Activity [4] | Activity [5] |
| --- | --- | --- | --- | --- | --- | --- | --- | --- |
| CCCSCC(P(=O)(O)O)P(=O)(O)O | Non-toxic | > 10 µM | 66 nM | > 20 µM | 0.925 µM | – | – | – |
| CCCCCCCCCC[S+]([O-])CC(P(=O)(O)O)P(=O)(O)O (stereo not drawn) | Non-toxic | 7.6 µM | > 10000 nM | > 20 µM | > 10 µM | – | – | – |
| CCCCCS(=O)(=O)CC(P(=O)(O)O)P(=O)(O)O | Non-toxic | > 10 µM | > 10000 nM | > 20 µM | > 10 µM | – | – | – |
| CCCCCCCC[S+](C)CC(P(=O)(O)O)P(=O)(O)O.F[B-](F)(F)F (stereo not drawn) | Non-toxic | 7 µM | 13 nM | > 20 µM | 0.04 µM | – | – | – |
| CCCCCC(C)NCC(P(=O)(O)O)P(=O)(O)O (stereo not drawn) | Non-toxic | 11.4 µM | < 1000 nM | > 20 µM | > 10 µM | – | – | – |
| CCCCCCCNCC(O)(P(=O)(O)O)P(=O)(O)O | Non-toxic | > 10 µM | > 1000 nM | > 20 µM | > 10 µM | – | – | – |
| CCSCC(P(=O)(O)O)P(=O)(O)O | Non-toxic | > 10 µM | 1830 nM | > 20 µM | 0.627 µM | – | – | – |
| CCCCSCC(P(=O)(O)O)P(=O)(O)O | Non-toxic | > 10 µM | 48 nM | > 20 µM | 0.789 µM | – | – | – |
| CCCCCSCC(P(=O)(O)O)P(=O)(O)O | Non-toxic | > 10 µM | 110 nM | > 20 µM | > 10 µM | – | – | – |
| CCCCCCSCC(P(=O)(O)O)P(=O)(O)O | Non-toxic | 6.5 µM | 307 nM | > 20 µM | > 10 µM | – | – | – |
| CCCCCCCSCC(P(=O)(O)O)P(=O)(O)O | Non-toxic | 0.97 µM | 69 nM | > 20 µM | > 10 µM | Non-toxic | – | – |
| CCCCCCCCSCC(P(=O)(O)O)P(=O)(O)O | Non-toxic | 2.6 µM | 24 nM | 15.8 µM | 6.39 µM | – | Non-toxic | – |
| CCCCCCCCCSCC(P(=O)(O)O)P(=O)(O)O | Non-toxic | 1.2 µM | 25 nM | 12.8 µM | 1.7 µM | – | – | Non-toxic |
| CCCCCCCCCCSCC(P(=O)(O)O)P(=O)(O)O | Non-toxic | 1.8 µM | 21 nM | > 20 µM | 0.097 µM | Non-toxic | – | – |
| CCCC[S+]([O-])CC(P(=O)(O)O)P(=O)(O)O (stereo not drawn) | Non-toxic | > 10 µM | > 10000 nM | > 20 µM | > 10 µM | – | – | – |
| CCCCC[S+]([O-])CC(P(=O)(O)O)P(=O)(O)O (stereo not drawn) | Non-toxic | > 10 µM | > 10000 nM | > 20 µM | > 10 µM | – | – | – |
| CCCCCC[S+]([O-])CC(P(=O)(O)O)P(=O)(O)O (stereo not drawn) | Non-toxic | > 10 µM | > 10000 nM | > 20 µM | > 10 µM | – | – | – |
| CCCCCCC[S+]([O-])CC(P(=O)(O)O)P(=O)(O)O (stereo not drawn) | Non-toxic | 5 µM | 9 nM | > 20 µM | > 10 µM | – | – | – |
| CCCCCCCC[S+]([O-])CC(P(=O)(O)O)P(=O)(O)O (stereo not drawn) | Non-toxic | 3 µM | 16 nM | > 20 µM | > 10 µM | – | – | – |
| CCCCCCCCC[S+]([O-])CC(P(=O)(O)O)P(=O)(O)O (stereo not drawn) | Non-toxic | 1.4 µM | 56 nM | 19.4 µM | > 10 µM | – | Non-toxic | – |
| O=C(Cn1ccnc1[N+](=O)[O-])NCc1ccccc1 [BENZNIDAZOLE] | – | – | – | 1.7 µM | – | – | – | – |
| O=P(O)(O)C(O)(Cc1cccnc1)P(=O)(O)O [RISEDRONIC ACID] | – | 2.4 µM | – | 55 µM | – | – | – | – |
